Test [1] is described as follows: Induction of apoptosis in mouse MOVAS cells assessed as early apoptotic cells by flow cytometry. In kind it is functional. The procedure, abridged: (§1)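 Trypsinized MOVAS cells stained with a PE Annexin V apoptosis detection kit and analysed by flow cytometry, which separated early and late apoptotic populations. Mean ± SD; two-tailed Student's t-test.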
(In general: A flow cytometer gives signals particle by particle.)

For test [2], the system named is MOVAS. The experiment in a line: Cell cycle arrest in mouse MOVAS cells assessed as effect on G0/G1-phase cell population by flow cytometry. The class given is functional, cell-based. The essentials: (§2)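 MOVAS mouse aortic SMCs (about 2–5×10^6) harvested by trypsin, washed twice in PBS, fixed overnight at 4 °C in cold 70% ethanol, then stained 2 h in the dark with RNase A (0.3 mg) and propidium iodide (0.015 mg). Cell-cycle phase distribution read by flow cytometry. Data are mean ± SD, compared by two-tailed t-test.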

Test [3] is described as follows: Induction of apoptosis in mouse MOVAS cells assessed as late apoptotic cells by flow cytometry. The class given is functional. The essentials:
as §1

In test [4] the test system is MOVAS. The experiment in a line: Cell cycle arrest in mouse MOVAS cells assessed as effect on S-phase cell population by flow cytometry. In kind it is functional, cell-based. The essentials:
as §2

Test [5] has as its system MOVAS. The experiment in a line: Cell cycle arrest in mouse MOVAS cells assessed as effect on G2/M-phase cell population by flow cytometry. The class given is functional, cell-based. The procedure, abridged: as §2
Test [6] addresses Histone-lysine N-methyltransferase EZH2 (Mus musculus) (UniProt Q61188). As to the kind of experiment: Inhibition of EZH2 in mouse MOVAS cells assessed as reduction in H3K27me3 level at 5 uM measured after 24 hrs by Western blot analysis. The class given is cell-based. The procedure, abridged:
(§3)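 Total protein from MOVAS cells extracted in RIPA buffer. 20 μg per lane resolved by SDS-PAGE and transferred to PVDF. Blocked in 5% non-fat milk, primary antibody overnight at 4 °C, then peroxidase-conjugated secondary and chemiluminescence imaging. Normalized to GAPDH or β-actin loading control. n = 4; mean ± SD versus DMSO, two-tailed t-test.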
On the technique in general: A western blot detects proteins with antibodies after separation by electrophoresis.

For test [7] the target is unchanged. The experiment in a line: Inhibition of EZH2 in mouse MOVAS cells assessed as elevation of LC3-II expression at 5 uM in presence of chloroquine and rapamycin by Western blot analysis. In kind it is cell-based. The essentials: as §3
The target is the same in test [8]. The experiment in a line: Inhibition of EZH2 in mouse MOVAS cells assessed as effect on AMPKalpha phosphorylation at 5 uM measured after 24 hrs by Western blot analysis. In kind it is cell-based. The procedure, abridged: as §3
The target is the same in test [9]. As to the kind of experiment: Inhibition of EZH2 in mouse MOVAS cells assessed as reduction in AKT phosphorylation at 5 uM measured after 24 hrs by Western blot analysis. The class given is cell-based. The essentials:
as §3

Test [10] shares this target. As to the kind of experiment: Inhibition of EZH2 in mouse MOVAS cells assessed as cell injury at 5 uM measured after 48 hrs by LDH release assay. In kind it is cell-based. The essentials:
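Mouse MOVAS VSMCs exposed to inhibitor for 48 h. Cell injury quantified as percentage of injured cells from released LDH using a cytotoxicity LDH kit. n = 6; mean ± SD versus DMSO, two-tailed t-test.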

The target is the same in test [11]. As to the kind of experiment: Inhibition of EZH2 in mouse MOVAS cells assessed as reduction in cell count at 5 uM measured after 48 hrs in presence of MEK1 inhibitor PD98059 by light microscopy. The class given is cell-based. The essentials:
(§4)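 Mouse MOVAS VSMCs imaged by light microscopy after 48 h of the indicated treatments (scale bar 200 μm). Lentivirally modified cells were selected with puromycin 2 μg/ml after 48 h infection. Treatments were inhibitor 5 μM, DMSO vehicle, or PD98059 50 μM.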

The target is the same in test [12]. As to the kind of experiment: Inhibition of EZH2 in mouse MOVAS cells assessed as increase in ATG7 expression at 5 uM measured after 24 hrs by Western blot analysis. The class given is cell-based. The procedure, abridged:
as §3

For test [13] the target is unchanged. The experiment in a line: Inhibition of EZH2 in mouse MOVAS cells assessed as increase in ERK1/2 phosphorylation at 5 uM measured after 6 hrs by Western blot analysis. The class given is cell-based. The procedure, abridged:
as §3

Test [14] has the same target. As to the kind of experiment: Inhibition of EZH2 in mouse VSMC cells assessed as reduction in cell count at 5 uM for 24 hrs by light microscopic analysis. The class given is cell-based. The following applies: MOVAS.
For test [15] the target is unchanged. As to the kind of experiment: Inhibition of EZH2 in mouse MOVAS cells transfected with shATG7 assessed as reduction in cell count at 5 uM measured after 48 hrs by light microscopy. The class given is cell-based. The essentials: as §4
For test [16] the target is unchanged. As to the kind of experiment: Inhibition of EZH2 in mouse MOVAS cells over-expressing AKT assessed as reduction in H3K27me2 level at 5 uM measured after 24 hrs by Western blot analysis. The class given is cell-based. The procedure, abridged: as §3
A short description of test [17]: Induction of apoptosis in mouse MOVAS cells assessed as early apoptotic cells at 5 uM by flow cytometry. The class given is functional. The procedure, abridged: as §1
Test [18] relates to MOVAS. As to the kind of experiment: Cell cycle arrest in mouse MOVAS cells assessed as effect on S-phase cell population at 5 uM by flow cytometry. In kind it is functional, cell-based. The essentials:
as §2

Test [19] has as its target Histone-lysine N-methyltransferase EZH2 (Mus musculus) (UniProt Q61188). As to the kind of experiment: Inhibition of EZH2 in mouse MOVAS cells assessed as increase in LC3-II accumulation at 5 uM measured after 24 hrs in presence of MEK1 inhibitor PD98059 by Western blot analysis. The class given is cell-based. The procedure, abridged:
as §3

The subject of test [20] is MOVAS. As to the kind of experiment: Cell cycle arrest in mouse MOVAS cells assessed as effect on G2/M-phase cell population at 5 uM by flow cytometry. The class given is functional, cell-based. The procedure, abridged:
as §2

The target in test [21] is Histone-lysine N-methyltransferase EZH2 (Mus musculus) (UniProt Q61188). The experiment in a line: Inhibition of EZH2 in mouse MOVAS cells transfected with shATG5 assessed as reduction in cell count at 5 uM measured up to 48 hrs by cell counting method. The class given is cell-based. The essentials: (§5)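 MOVAS cells serum-starved 12 h in DMEM/high glucose, then 2×10^5 cells seeded in six-well plates in medium with 10% FBS. Trypsinized at 12, 24, 36 and 48 h and counted by a single blinded observer. Three replicate wells (n = 3); mean ± SD, two-tailed t-test.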

The target is the same in test [22]. As to the kind of experiment: Inhibition of EZH2 in mouse MOVAS cells transfected with shATG5 assessed as reduction in cell count at 5 uM measured after 48 hrs by light microscopy. The class given is cell-based. The essentials:
as §4

The target is the same in test [23]. As to the kind of experiment: Inhibition of EZH2 in mouse MOVAS cells over-expressing AKT assessed as reduction in cell count at 5 uM by light microscopy. The class given is cell-based. The essentials:
as §4

Test [24] has the same target. The experiment in a line: Inhibition of EZH2 in mouse MOVAS cells assessed as elevation of LC3-II expression at 5 uM in presence of chloroquine by Western blot analysis. In kind it is cell-based. The procedure, abridged: as §3
A short description of test [25]: Induction of apoptosis in mouse MOVAS cells assessed as late apoptotic cells at 5 uM by flow cytometry. In kind it is functional. The essentials:
as §1

For test [26], the target named is Histone-lysine N-methyltransferase EZH2 (Mus musculus) (UniProt Q61188). As to the kind of experiment: Inhibition of EZH2 in mouse MOVAS cells assessed as elevation of LC3-II expression at 5 uM by Western blot analysis. In kind it is cell-based. The procedure, abridged:
as §3

Test [27] has the same target. As to the kind of experiment: Inhibition of EZH2 in mouse MOVAS cells over-expressing AKT assessed as reduction in H3K27me3 level at 5 uM measured after 24 hrs by Western blot analysis. In kind it is cell-based. The procedure, abridged: as §3
Test [28] shares this target. As to the kind of experiment: Inhibition of EZH2 in mouse MOVAS cells assessed as reduction in cell count at 5 uM measured after 48 hrs in presence of MEK1 inhibitor PD98059 by cell counting method. In kind it is cell-based. The procedure, abridged:
as §5

Test [29] shares this target. As to the kind of experiment: Inhibition of EZH2 in mouse MOVAS cells transfected with shATG7 assessed as increase in LC3-II expression at 5 uM by Western blot analysis. In kind it is cell-based. The essentials:
as §3

For test [30] the target is unchanged. As to the kind of experiment: Inhibition of EZH2 in mouse MOVAS cells assessed as increase in ERK1/2 phosphorylation at 5 uM measured after 6 hrs in presence of MEK1 inhibitor PD98059 by Western blot analysis. The class given is cell-based. The procedure, abridged:
as §3

Test [31] deals with MOVAS. The experiment in a line: Cell cycle arrest in mouse MOVAS cells assessed as effect on G0/G1-phase cell population at 5 uM by flow cytometry. In kind it is functional, cell-based. The procedure, abridged: as §2
Test [32] concerns the target Histone-lysine N-methyltransferase EZH2 (Mus musculus) (UniProt Q61188). As to the kind of experiment: Inhibition of EZH2 in mouse MOVAS cells over-expressing AKT assessed as increase in LC3-II expression at 5 uM measured after 24 hrs by Western blot analysis. In kind it is cell-based. The procedure, abridged:
as §3

For test [33] the target is unchanged. The experiment in a line: Inhibition of EZH2 in mouse MOVAS cells assessed as effect on S6 phosphorylation at 5 uM measured after 24 hrs by Western blot analysis. The class given is cell-based. The procedure, abridged:
as §3

The target is the same in test [34]. The experiment in a line: Inhibition of EZH2 in mouse MOVAS cells transfected with shATG7 assessed as reduction in cell count at 5 uM measured up to 48 hrs by cell counting method. In kind it is cell-based. The procedure, abridged: as §5
For test [35] the target is unchanged. The experiment in a line: Inhibition of EZH2 in mouse MOVAS cells assessed as reduction in H3K27me2 level at 5 uM measured after 24 hrs by Western blot analysis. The class given is cell-based. The procedure, abridged:
as §3

For test [36] the target is unchanged. As to the kind of experiment: Inhibition of EZH2 in mouse MOVAS cells assessed as appearance of double-membraned vacuole containing fragments of cytoplasmic component in presence of rapamycin by transmission electron microscopy. The class given is cell-based. The procedure, abridged: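 MOVAS cells treated with inhibitor or lentivirus, with rapamycin at 150 nM. Fixed in cold 2.5% glutaraldehyde for 30 min, then further fixed overnight at 4 °C, dehydrated in ethanol and acetone, and embedded in epoxy resin. 60-nm sections stained with uranyl acetate and lead citrate and imaged by TEM for double-membraned autophagic vacuoles.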

The target is the same in test [37]. The experiment in a line: Inhibition of EZH2 in mouse MOVAS cells assessed as reduction in cell number at 5 uM measured at 24 hrs by cell counting method. The class given is cell-based. The procedure, abridged: as §5
Test [38] shares this target. The experiment in a line: Inhibition of EZH2 in mouse MOVAS cells transfected with shATG5 assessed as increase in LC3-II expression at 5 uM by Western blot analysis. In kind it is cell-based. The essentials: as §3
The target is the same in test [39]. The experiment in a line: Inhibition of EZH2 in mouse MOVAS cells over-expressing AKT assessed as reduction in cell count at 5 uM by cell counting method. The class given is cell-based. The procedure, abridged: as §5
Test [40] has the same target. As to the kind of experiment: Inhibition of EZH2 in mouse MOVAS cells assessed as effect on mTOR phosphorylation at 5 uM measured after 24 hrs by Western blot analysis. The class given is cell-based. The essentials: as §3
Test [41] shares this target. The experiment in a line: Inhibition of EZH2 in mouse MOVAS cells assessed as increase in ATG5 expression at 5 uM measured after 24 hrs by Western blot analysis. In kind it is cell-based. The procedure, abridged: as §3

Active and inactive are the calls of the source. The calls are words filed in the database; no cut-off is given here.

Chain of Histone-lysine N-methyltransferase EZH2 (Mus musculus) (Q61188 whole entry): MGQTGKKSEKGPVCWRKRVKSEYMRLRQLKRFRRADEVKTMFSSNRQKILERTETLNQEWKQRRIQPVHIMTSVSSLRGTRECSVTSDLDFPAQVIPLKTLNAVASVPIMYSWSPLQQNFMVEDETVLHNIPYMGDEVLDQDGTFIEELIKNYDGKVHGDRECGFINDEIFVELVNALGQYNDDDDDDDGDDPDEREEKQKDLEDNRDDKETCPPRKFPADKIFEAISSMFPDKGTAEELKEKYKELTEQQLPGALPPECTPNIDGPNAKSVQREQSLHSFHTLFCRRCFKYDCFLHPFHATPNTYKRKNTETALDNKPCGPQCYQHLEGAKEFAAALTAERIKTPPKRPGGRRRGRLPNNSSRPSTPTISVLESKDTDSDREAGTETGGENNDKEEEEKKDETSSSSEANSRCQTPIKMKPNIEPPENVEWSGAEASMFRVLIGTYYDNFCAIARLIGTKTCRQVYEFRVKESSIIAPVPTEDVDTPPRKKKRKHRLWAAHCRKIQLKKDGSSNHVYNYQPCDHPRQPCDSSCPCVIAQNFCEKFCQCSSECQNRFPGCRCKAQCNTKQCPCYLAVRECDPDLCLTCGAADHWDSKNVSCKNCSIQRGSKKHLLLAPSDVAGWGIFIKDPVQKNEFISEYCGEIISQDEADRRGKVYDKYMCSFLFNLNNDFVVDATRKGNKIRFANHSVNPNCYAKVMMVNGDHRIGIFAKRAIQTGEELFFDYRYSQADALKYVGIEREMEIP

Turning to `C[S+](C)[O-]` [DIMETHYL SULFOXIDE], the figures for the Activity in [1] and in test [3] were 9.76% and 5.96%, respectively. The outcome with MOVAS [2], in the test with MOVAS [4] and in the test on MOVAS [5] was inactive.

`CCCc1cc(C)[nH]c(=O)c1CNC(=O)c1cc(-c2ccc(N3CCN(C(C)C)CC3)nc2)cc2c1cnn2C(C)C`: the inhibition entry in [6], in test [7], in [9], in test [10], in test [12] and in [13] was “Active” each time. The inhibition result in test [14], in test [16], in test [23], in test [24], in test [26] and in [27] was “Active” each time. Further, the inhibition result in test [32], in test [35], in [36], in test [37], in [39] and in [41] was “Active” throughout. In addition, the inhibition result in [8], in [11], in [15], in test [19], in [21] and in test [22] was “inactive” each time. The inhibition result in [28], in test [29], in test [30], in test [33], in [34] and in [38] was “inactive” in each case. The inhibition entry in test [40] was “inactive”. Moreover, the Activity in [17] stood at 8.67%; in test [25], 6.11%. Further, the result in the test with MOVAS [18], in the test on MOVAS [20] and with MOVAS [31] was inactive.

(Values after ChEMBL document CHEMBL5712897, “EZH2 inhibits autophagic cell death of aortic vascular smooth muscle cells to affect aortic dissection” (2018).)
